Laboratory results: ChEMBL document CHEMBL1125736, “N-[(omega-amino-1-hydroxyalkyl)phenyl]methanesulfonamide derivatives with class III antiarrhythmic activity” (1991)

Legend:
Canis familiaris [1] = test: Compound was tested in vivo in dogs at a dose of 10.0 mg/kg through intravenous route and time at which sustained ventricular arrhythmias were induced was recorded.(Base line value-2); type: functional, Canis lupus familiaris, Cardiac ventricle
Outline: (§1)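 Dogs with myocardial infarction were studied 3-9 days after infarction. They were reanesthetized with pentobarbital, ventilated, and electrodes were placed via thoracotomy; blood gases were monitored. Control ERPs and reproducible inducibility were set by programmed electrical stimulation, then cumulative iv doses were given. Agents were in glass-distilled water or NaOH-neutralized saline (pH 6.7-7.0). Animals were counted per category: NI, nonsustained, sustained, VF, or AV block preventing atrial pacing.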

Canis familiaris [2] = test: Compound was tested in vivo in dogs at a dose of 0.1 mg/kg through intravenous route and time at which conduction block at the atrioventricular node prevented atrial pacing was recorded.(Base line value-0); type: functional, Canis lupus familiaris; outline: as §1
Canis familiaris [3] = test: Compound was tested in vivo in dogs at a dose of 1.0 mg/kg through intravenous route and time at which sustained ventricular arrhythmias were induced was recorded.(Base line value-2); type: functional, Canis lupus familiaris, Cardiac ventricle; outline: as §1
Oryctolagus cuniculus [4] = species: Oryctolagus cuniculus; test: Tested for force of contraction measured in mg at a pacing rate of 2 Hz in vitro with rabbit heart tissue preparations.; type: functional
Outline: (§2)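 Isolated rabbit heart tissues, all from one heart, each its own baseline; 2 h equilibration, perfusate changed every 15 min, basal stimulation 2 Hz between measurements. Exposed to 10^-7, 10^-6 and 10^-5 M drug, 15 min each; values reported at 10^-5 M as percent change from baseline. Drug solutions prepared daily in glass-distilled water. Force and rate recorded on polygraph.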

Canis familiaris [5] = test: Compound was tested in vivo in dogs at a dose of 1.0 mg/kg through intravenous route and time at which nonsustained ventricular arrhythmias were induced was recorded.(Base line value-0); type: functional, Canis lupus familiaris, Cardiac ventricle; outline: as §1
Canis familiaris [6] = test: Conduction time from the atrium to His bundle was tested in dogs at a dose of 1.0 mg/kg through intravenous administration. (baseline value- 73+/-3 ); type: functional, Canis lupus familiaris
Canis familiaris [7] = test: Compound was tested in vivo in dogs at a dose of 10.0 mg/kg through intravenous route and time at which nonsustained ventricular arrhythmias were induced was recorded.(Base line value-1); type: functional, Canis lupus familiaris, Cardiac ventricle; outline: as §1
Canis familiaris [8] = test: Conduction time from Q wave to T wave of lead II electrocardiogram was tested in dogs at a dose of 3.0 mg/kg through intravenous administration. (baseline value- 352+/-7); type: functional, Canis lupus familiaris
Canis familiaris [9] = test: Conduction time from the His bundle to the onset of ventricular depolarizations was tested in dogs at a dose of 10.0 mg/kg through intravenous administration. (baseline value- 17+/-1 ); type: functional, Canis lupus familiaris, Cardiac ventricle
Canis familiaris [10] = test: Compound was tested in vivo in dogs at a dose of 0.3 mg/kg through intravenous route and time at which conduction block at the atrioventricular node prevented atrial pacing was recorded.(Base line value-0); type: functional, Canis lupus familiaris; outline: as §1
Canis familiaris [11] = test: Conduction time for ventricular refractory period of the second premature stimulus was tested in dogs at a dose of 10 mg/kg through intravenous administration. (baseline value- 123+/-4); type: functional, Canis lupus familiaris, Cardiac ventricle
Canis familiaris [12] = test: Conduction time for ventricular refractory period of the first premature stimulus was tested in dogs at a dose of 10.0 mg/kg through intravenous administration. (baseline value- 137+/-4); type: functional, Canis lupus familiaris, Cardiac ventricle
Canis familiaris [13] = test: Compound was tested in vivo in dogs at a dose of 3.0 mg/kg through intravenous route and time at which ventricular fibrillation was induced was recorded.(Base line value-6); type: functional, Canis lupus familiaris, Cardiac ventricle; settings: in the assay text read “Base line value-3” for “Base line value-6”; outline: as §1
Oryctolagus cuniculus [14] = species: Oryctolagus cuniculus; test: Tested for effective refractory period measured at a pacing rate of 3 Hz in vitro with rabbit heart tissue preparations.; type: functional; parameters: unit: %; outline: as §2
Canis familiaris [15] = test: Compound was tested in vivo in dogs at a dose of 1.0 mg/kg through intravenous route and time at which ventricular arrhythmias were not indicible was recorded.(Base line value-5); type: functional, Canis lupus familiaris, Cardiac ventricle; outline: as §1
Oryctolagus cuniculus [16] = species: Oryctolagus cuniculus; test: Tested for effective refractory period measured at a pacing rate of 1 Hz in vitro with rabbit heart tissue preparations.; type: functional; outline: as §2
Canis familiaris [17] = test: Compound was tested in vivo in dogs at a dose of 3.0 mg/kg through intravenous route and time at which sustained ventricular arrhythmias were induced was recorded.(Base line value-2); type: functional, Canis lupus familiaris, Cardiac ventricle; outline: as §1
Canis familiaris [18] = test: Conduction time from the atrium to His bundle was tested in dogs at a dose of 3.0 mg/kg through intravenous administration. (baseline value 73+/-3 ); type: functional, Canis lupus familiaris
Canis familiaris [19] = test: Conduction time for ventricular refractory period of the second premature stimulus was tested in dogs at a dose of 1.0 mg/kg through intravenous administration. (baseline value- 123+/-4); type: functional, Canis lupus familiaris, Cardiac ventricle
Canis familiaris [20] = test: Compound was tested in vivo in dogs at a dose of 3.0 mg/kg through intravenous route and time at which nonsustained ventricular arrhythmias were induced was recorded.(Base line value-1); type: functional, Canis lupus familiaris, Cardiac ventricle; settings: in the assay text read “Base line value-0” for “Base line value-1”; outline: as §1
Canis familiaris [21] = test: Compound was tested in vivo in dogs at a dose of 10.0 mg/kg through intravenous route and time at which ventricular fibrillation was induced was recorded.(Base line value-6); type: functional, Canis lupus familiaris, Cardiac ventricle; settings: in the assay text read “Base line value-3” for “Base line value-6”; outline: as §1
Canis familiaris [22] = test: Compound was tested in vivo in dogs at a dose of 1.0 mg/kg through intravenous route and time at which ventricular fibrillation was induced was recorded.(Base line value-3); type: functional, Canis lupus familiaris, Cardiac ventricle; outline: as §1
Canis familiaris [23] = test: Compound was tested in vivo in dogs at a dose of 10.0 mg/kg through intravenous route and time at which conduction block at the atrioventricular node prevented atrial pacing was recorded.(Base line value-0); type: functional, Canis lupus familiaris; outline: as §1
Canis familiaris [24] = test: Conduction time from the atrium to His bundle was tested in dogs at a dose of 10.0 mg/kg through intravenous administration. (baseline value- 73+/-3 ); type: functional, Canis lupus familiaris
Canis familiaris [25] = test: Conduction time from the His bundle to the onset of ventricular depolarizations was tested in dogs at a dose of 3.0 mg/kg through intravenous administration. (baseline value- 17+/-1 ); type: functional, Canis lupus familiaris, Cardiac ventricle
Canis familiaris [26] = test: Conduction time from Q wave to T wave of lead II electrocardiogram was tested in dogs at a dose of 1.0 mg/kg through intravenous administration. (baseline value- 352+/-7); type: functional, Canis lupus familiaris
Canis familiaris [27] = test: Conduction time from the His bundle to the onset of ventricular depolarizations was tested in dogs at a dose of 1.0 mg/kg through intravenous administration. (baseline value- 17+/-1 ); type: functional, Canis lupus familiaris, Cardiac ventricle
Oryctolagus cuniculus [28] = species: Oryctolagus cuniculus; test: Tested for conduction time measured at a pacing rate of 1 Hz in vitro with rabbit heart tissue preparations.; type: functional; outline: as §2
Canis familiaris [29] = test: Conduction time for ventricular refractory period of the second premature stimulus was tested in dogs at a dose of 3.0 mg/kg through intravenous administration. (baseline value- 123+/-4); type: functional, Canis lupus familiaris, Cardiac ventricle
Canis familiaris [30] = test: Compound was tested in vivo in dogs at a dose of 3.0 mg/kg through intravenous route and number of animals in which ventricular arrhythmias were not inducible was recorded.(Base line value-5)
Canis familiaris [31] = test: Compound was tested in vivo in dogs at a dose of 1.0 mg/kg through intravenous route and time at which conduction block at the atrioventricular node prevented atrial pacing was recorded.(Base line value-0); type: functional, Canis lupus familiaris; outline: as §1
Canis familiaris [32] = test: Compound was tested in vivo in dogs at a dose of 3.0 mg/kg through intravenous route and time at which conduction block at the atrioventricular node prevented atrial pacing was recorded.(Base line value-0); type: functional, Canis lupus familiaris; outline: as §1
Oryctolagus cuniculus [33] = species: Oryctolagus cuniculus; test: Tested for rate automaticity measured in beats per minute from unpaced right atria of rabbit heart.; type: functional; outline: as §2
Canis familiaris [34] = test: Conduction time for ventricular refractory period of the first premature stimulus was tested in dogs at a dose of 1.0 mg/kg through intravenous administration. (baseline value- 137+/-4); type: functional, Canis lupus familiaris, Cardiac ventricle
Canis familiaris [35] = test: Compound was tested in vivo in dogs at a dose of 10 mg/kg through intravenous route and time at which ventricular arrhythmias were not indicible was recorded.(Base line value-5); type: functional, Canis lupus familiaris, Cardiac ventricle; outline: as §1
Canis familiaris [36] = test: Conduction time for ventricular refractory period of the first premature stimulus was tested in dogs at a dose of 3.0 mg/kg through intravenous administration. (baseline value- 137+/-4); type: functional, Canis lupus familiaris, Cardiac ventricle
Canis familiaris [37] = test: Conduction time from Q wave to T wave of lead II electrocardiogram was tested in dogs at a dose of 10 mg/kg through intravenous administration. (baseline value- 352+/-7); type: functional, Canis lupus familiaris

For `CC(C)NCC(O)c1ccc(NS(C)(=O)=O)cc1.Cl` (configuration not stated) [SOTALOL HYDROCHLORIDE], the Time (Canis familiaris [1]) was 0 animals, the Time (Canis familiaris [2]) was 0 animals and the Time (Canis familiaris [3]) was 2 animals. It also gave an FOC (Oryctolagus cuniculus [4]) of 6, a Time (Canis familiaris [5]) of 0 animals and a Time (Canis familiaris [6]) of 77 ms. It also gave a Time (Canis familiaris [7]) of 1 animals, a Time (Canis familiaris [8]) of 197 ms and a Time (Canis familiaris [9]) of 42 ms. It also gave a Time (Canis familiaris [10]) of 0 animals, a Time (Canis familiaris [11]) of 141 ms and a Time (Canis familiaris [12]) of 157 ms. For the same compound, the Time (Canis familiaris [13]) was 0 animals, the ERP3 (Oryctolagus cuniculus [14]) was 4.9 and the Time (Canis familiaris [15]) was 8 animals. It also gave an ERP1 (Oryctolagus cuniculus [16]) of 7.3, a Time (Canis familiaris [17]) of 1 animals and a Time (Canis familiaris [18]) of 90 ms. It also gave a Time (Canis familiaris [19]) of 126 ms, a Time (Canis familiaris [20]) of 2 animals and a Time (Canis familiaris [21]) of 0 animals. It also gave a Time (Canis familiaris [22]) of 0 animals, a Time (Canis familiaris [23]) of 4 animals and a Time (Canis familiaris [24]) of 107 ms. The Time (Canis familiaris [25]) was 39 ms, the Time (Canis familiaris [26]) was 197 ms and the Time (Canis familiaris [27]) was 40 ms. It also gave a CT1 (Oryctolagus cuniculus [28]) of -11.7, a Time (Canis familiaris [29]) of 138 ms and a Number of animals not inducible (Canis familiaris [30]) of 7 animals. It also gave a Time (Canis familiaris [31]) of 0 animals, a Time (Canis familiaris [32]) of 0 animals and a Rate (Oryctolagus cuniculus [33]) of -10. It also gave a Time (Canis familiaris [34]) of 145 ms, a Time (Canis familiaris [35]) of 5 animals and a Time (Canis familiaris [36]) of 152 ms. For the same compound, the Time (Canis familiaris [37]) was 181 ms.
